Reference: ChEMBL document CHEMBL1140016, “Arylpropanolamines: selective beta3 agonists arising from strategies to mitigate phase I metabolic transformations” (Bioorg Med Chem Lett, 2007)

Experiments:
[1] = biological target: T1, Beta-3 adrenergic receptor (Homo sapiens, UniProt P13945); assay: Displacement of [125I]iodocyanopindolol from cloned human adrenergic beta-3 receptor expressed in CHO cells; type: cell-based
Target sequence in this assay (P13945 whole entry): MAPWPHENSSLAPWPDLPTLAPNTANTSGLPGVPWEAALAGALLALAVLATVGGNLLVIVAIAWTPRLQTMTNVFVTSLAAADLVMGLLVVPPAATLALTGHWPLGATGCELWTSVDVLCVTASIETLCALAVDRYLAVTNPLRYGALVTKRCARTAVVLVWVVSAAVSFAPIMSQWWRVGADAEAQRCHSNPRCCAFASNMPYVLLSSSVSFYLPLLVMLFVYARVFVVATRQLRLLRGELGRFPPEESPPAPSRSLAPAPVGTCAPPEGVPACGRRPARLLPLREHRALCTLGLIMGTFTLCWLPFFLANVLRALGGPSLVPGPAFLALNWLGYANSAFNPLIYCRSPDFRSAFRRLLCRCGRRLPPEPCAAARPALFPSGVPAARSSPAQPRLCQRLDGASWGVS

[2] = biological target: T1, Beta-3 adrenergic receptor; assay: Intrinsic activity at human cloned adrenergic beta3 receptor expressed in CHO cells assessed as cAMP accumulation relative to isoproterenol; type: functional, cell-based
Target sequence in this assay (P13945 whole entry, looked up): as the sequence (P13945 whole entry) above

Homo sapiens [3] = species: Homo sapiens; assay: Selectivity ratio of Ki for human adrenergic beta-1 receptor to Ki for human adrenergic beta-3 receptor
Homo sapiens [4] = species: Homo sapiens; assay: Selectivity ratio of Ki for adrenergic beta2 receptor Ki for adrenergic beta-3 receptor
[5] = biological target: Beta-1 adrenergic receptor (Homo sapiens, UniProt P08588); assay: Displacement of [125I]iodocyanopindolol from human cloned adrenergic beta-1 receptor expressed in CHO cells; type: cell-based
[6] = biological target: Beta-1 adrenergic receptor (Cavia porcellus) (UniProt B0FL73); assay: Intrinsic activity at adrenergic beta-1 receptor in spontaneously beating guinea pig atria assessed as acceleration in contraction relative to isoproterenol
[7] = biological target: Beta-2 adrenergic receptor (Homo sapiens, UniProt P07550); assay: Displacement of [125I]iodocyanopindolol from human cloned adrenergic beta-2 receptor expressed in CHO cells; type: cell-based
African green monkey [8] = assay: Effect on lipolysis in iv dosed African green monkey; type: functional; conditions: Chlorocebus sabaeus
Method in brief: (§1)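 Compounds were given iv to ketamine-sedated African green monkeys across a range of doses. Lipolysis ED50 (mg/kg) came from the rise in serum free fatty acids. Onset doses were the lowest doses giving a statistically significant rise in heart rate (β1) or fall in serum K+ (β2). Each margin is the onset dose divided by the lipolysis ED50.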

African green monkey [9] = assay: Ratio of serum potassium concentration to ED50 for lipolysis in African green monkey; type: functional, Chlorocebus sabaeus; method in brief: as §1
African green monkey [10] = assay: Ratio of effect on tachycardia to ED50 for lipolysis in African green monkey; type: functional, Chlorocebus sabaeus; method in brief: as §1
African green monkey [11] = assay: Effect on potassium levels in African green monkey serum at 0.1 mg/kg, iv; type: functional, Chlorocebus sabaeus; design: unit not given beside the values
Method in brief: (§2)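 Single iv dose given to ketamine-sedated African green monkeys, either 0.1 or 0.5 mg/kg as the line states. Three read-outs were recorded after dosing: change in serum free fatty acids (β3 lipolysis), change in serum K+ (a decrease is β2-mediated) and change in heart rate (β1/β2 tachycardia). Changes were tested for significance at P < 0.05.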

African green monkey [12] = assay: Effect on tachycardia in African green monkey assessed as change in heart rate at 0.1 mg/kg, iv; type: functional, Chlorocebus sabaeus; method in brief: as §2
African green monkey [13] = assay: Effect on African green monkey assessed as change in free fatty acid level at 0.1 mg/kg, iv; type: functional, Chlorocebus sabaeus; method in brief: as §2

Sequence of Beta-1 adrenergic receptor (Cavia porcellus) (B0FL73 1-467): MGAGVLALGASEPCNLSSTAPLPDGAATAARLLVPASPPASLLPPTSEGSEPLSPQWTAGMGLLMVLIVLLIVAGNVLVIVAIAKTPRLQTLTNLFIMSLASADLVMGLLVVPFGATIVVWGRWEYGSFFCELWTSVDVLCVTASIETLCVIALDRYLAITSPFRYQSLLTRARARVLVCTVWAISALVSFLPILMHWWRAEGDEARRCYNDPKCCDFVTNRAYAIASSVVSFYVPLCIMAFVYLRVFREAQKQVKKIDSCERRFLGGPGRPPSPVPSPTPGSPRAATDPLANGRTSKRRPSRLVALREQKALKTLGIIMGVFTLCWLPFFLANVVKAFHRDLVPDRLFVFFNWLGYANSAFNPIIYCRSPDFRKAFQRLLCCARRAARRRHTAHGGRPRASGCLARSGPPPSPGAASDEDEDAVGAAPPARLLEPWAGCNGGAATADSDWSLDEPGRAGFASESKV
Sequence of Beta-1 adrenergic receptor (P08588 whole entry): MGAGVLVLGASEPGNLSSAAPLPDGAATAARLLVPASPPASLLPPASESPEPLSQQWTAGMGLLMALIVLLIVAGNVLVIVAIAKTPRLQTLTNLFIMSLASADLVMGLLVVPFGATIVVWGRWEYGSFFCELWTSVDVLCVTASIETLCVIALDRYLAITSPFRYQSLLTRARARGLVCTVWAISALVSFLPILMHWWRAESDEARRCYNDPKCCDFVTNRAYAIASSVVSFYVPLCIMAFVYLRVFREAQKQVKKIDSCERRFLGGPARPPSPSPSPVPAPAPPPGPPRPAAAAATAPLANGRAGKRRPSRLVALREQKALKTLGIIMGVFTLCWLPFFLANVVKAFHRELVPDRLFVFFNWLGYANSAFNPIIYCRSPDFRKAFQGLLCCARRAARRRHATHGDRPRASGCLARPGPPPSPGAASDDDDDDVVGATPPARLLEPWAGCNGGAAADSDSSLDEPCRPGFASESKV
Sequence of Beta-2 adrenergic receptor (P07550 whole entry): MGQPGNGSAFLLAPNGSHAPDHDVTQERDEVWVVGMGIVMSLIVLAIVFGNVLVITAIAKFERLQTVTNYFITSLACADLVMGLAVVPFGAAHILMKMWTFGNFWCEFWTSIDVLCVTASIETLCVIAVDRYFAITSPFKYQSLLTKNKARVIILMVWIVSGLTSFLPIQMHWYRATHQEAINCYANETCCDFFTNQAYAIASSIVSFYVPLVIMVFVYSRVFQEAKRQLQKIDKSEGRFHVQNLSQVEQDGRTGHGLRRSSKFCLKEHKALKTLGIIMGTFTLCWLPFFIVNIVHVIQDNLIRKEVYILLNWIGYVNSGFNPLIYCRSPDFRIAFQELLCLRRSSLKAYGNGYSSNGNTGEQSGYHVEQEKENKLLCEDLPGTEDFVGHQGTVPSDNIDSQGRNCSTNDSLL

COc1ccc(CNC[C@H](O)COc2ccc(O)c(NS(C)(=O)=O)c2)cc1
Ki [1]: 360 nM | Intrinsic activity [2]: 46% | Ratio Ki (Homo sapiens [3]): 3 | Ratio Ki (Homo sapiens [4]): 0.4

COc1ccc([C@@H](Cc2ccccc2)NC[C@H](O)COc2ccc(O)c(NS(C)(=O)=O)c2)cc1OC
Ki [1]: 3 nM | Intrinsic activity [2]: 67% | Ratio Ki (Homo sapiens [3]): 120 | Ratio Ki (Homo sapiens [4]): 15

COc1ccc([C@H](NC[C@H](O)c2ccc(O)c(NS(C)(=O)=O)c2F)C(=O)Nc2ccccc2)cc1
Intrinsic activity [2]: 58%

COc1ccc([C@H](Cc2ccccc2)NC[C@@H](O)Cc2ccc(O)c(NS(C)(=O)=O)c2)cc1OC
Ki [1]: 9 nM | Intrinsic activity [2]: 62% | Ki [5]: 560 nM | Intrinsic activity [6]: 75% | Ki [7]: 24 nM

COc1cccc([C@@H](Cc2ccccc2)NC[C@@H](O)Cc2ccc(O)c(NS(C)(=O)=O)c2)c1
Ki [1]: 110 nM | Intrinsic activity [2]: 44% | Ki [5]: 3600 nM | Ki [7]: 350 nM

COc1ccc(CNCC(O)Cc2ccc(O)c(NS(C)(=O)=O)c2)cc1 (stereo not given)
Ki [1]: 1100 nM | Intrinsic activity [2]: 50% | Ratio Ki (Homo sapiens [3]): 2 | Ratio Ki (Homo sapiens [4]): 0.3

COc1ccc([C@H](Cc2ccccc2)NC[C@H](O)Cc2ccc(O)c(NS(C)(=O)=O)c2)cc1OC
Ki [1]: 150 nM | Intrinsic activity [2]: 70% | Ki [5]: 47000 nM | Intrinsic activity [6]: 48% | Ki [7]: 820 nM

CS(=O)(=O)Nc1cc(C[C@H](O)CNC(c2ccc(OC(F)F)cc2)c2ccc(OC(F)F)cc2)ccc1O
Ki [1]: 340 nM | Intrinsic activity [2]: 60% | Ratio Ki (Homo sapiens [3]): 3 | Ratio Ki (Homo sapiens [4]): 0.6

COc1ccc([C@H](CCc2ccccc2Cl)NC[C@H](O)Cc2ccc(O)c(NS(C)(=O)=O)c2)cc1OC
Ki [1]: 7 nM | Intrinsic activity [2]: 73% | Ki [5]: 270 nM | Ratio Ki (Homo sapiens [3]): 39 | Ratio Ki (Homo sapiens [4]): 8 | Ki [7]: 57 nM

CCOP(=O)(OCC)c1ccc(NC(=O)[C@@](C)(NC[C@H](O)c2ccc(O)c(NS(C)(=O)=O)c2)c2ccc(OC)cc2)cc1
ED50 (African green monkey [8]): 0.1 mg/kg | Ratio (African green monkey [9]): >25 | Ratio (African green monkey [10]): >25

COc1ccc([C@@H](Cc2ccccc2)NC[C@H](O)Cc2ccc(O)c(NS(C)(=O)=O)c2)cc1
Ki [1]: 460 nM | Intrinsic activity [2]: 30% | Ki [5]: > 10000 nM | Intrinsic activity [6]: 0% | Ki [7]: 3100 nM

CS(=O)(=O)Nc1cc(OC[C@@H](O)CN)ccc1O
Ki [1]: 15000 nM | Intrinsic activity [2]: 47% | Ratio Ki (Homo sapiens [3]): 0.08 | Ratio Ki (Homo sapiens [4]): 0.04

COc1ccc([C@@H](Cc2ccccc2)NC[C@H](O)CCc2ccc(O)c(NS(C)(=O)=O)c2)cc1OC
Ki [1]: 160 nM | Intrinsic activity [2]: 60% | Ratio Ki (Homo sapiens [3]): 112 | Ratio Ki (Homo sapiens [4]): 27

COc1ccc([C@H](CCc2ccccc2)NC[C@H](O)Cc2ccc(O)c(NS(C)(=O)=O)c2)cc1OC
Ki [1]: 9 nM | Intrinsic activity [2]: 84% | Ki [5]: 1000 nM | Ratio Ki (Homo sapiens [3]): 111 | Ratio Ki (Homo sapiens [4]): 43 | Ki [7]: 390 nM | Activity (African green monkey [11]): -0.25 | Activity (African green monkey [12]): 29 | Activity (African green monkey [13]): 0.95

COc1ccc(CC(Cc2ccc(OC)c(OC)c2)NC[C@@H](O)Cc2ccc(O)c(NS(C)(=O)=O)c2)cc1OC
Ki [1]: 170 nM | Intrinsic activity [2]: 75% | Ratio Ki (Homo sapiens [3]): 3 | Ratio Ki (Homo sapiens [4]): 0.2

COc1ccc([C@H](CCc2ccccc2)NC[C@H](O)Cc2ccc(O)c(NS(C)(=O)=O)c2)cc1
Ki [1]: 31 nM | Intrinsic activity [2]: 93% | Ki [5]: 730 nM | Ratio Ki (Homo sapiens [3]): 24 | Ratio Ki (Homo sapiens [4]): 9 | Ki [7]: 280 nM

CS(=O)(=O)Nc1c(O)ccc([C@@H](O)CN[C@H](Cc2ccccc2)c2ccc(OC(F)F)cc2)c1F
Ki [1]: 270 nM | Intrinsic activity [2]: 77%

COc1ccc([C@@H](Cc2cccc(Cl)c2)NC[C@@H](O)Cc2ccc(O)c(NS(C)(=O)=O)c2)cc1OC
Ki [1]: 6 nM | Intrinsic activity [2]: 68% | Ratio Ki (Homo sapiens [3]): 52 | Ratio Ki (Homo sapiens [4]): 13 | Activity (African green monkey [11]): -0.55 | Activity (African green monkey [12]): 6 | Activity (African green monkey [13]): 0.92

COc1ccc([C@H](CCc2cccc(Cl)c2)NC[C@H](O)Cc2ccc(O)c(NS(C)(=O)=O)c2)cc1OC
Ki [1]: 29 nM | Intrinsic activity [2]: 57% | Ki [5]: 420 nM | Ratio Ki (Homo sapiens [3]): 14 | Ratio Ki (Homo sapiens [4]): 1 | Ki [7]: 26 nM

COc1ccc([C@@H](Cc2ccc(Cl)cc2)NC[C@@H](O)Cc2ccc(O)c(NS(C)(=O)=O)c2)cc1OC
Ki [1]: 24 nM | Intrinsic activity [2]: 68% | Ratio Ki (Homo sapiens [3]): 24 | Ratio Ki (Homo sapiens [4]): 6

CS(=O)(=O)Nc1cc(OC[C@@H](O)CN[C@H](Cc2ccccc2)c2ccc(OC(F)F)cc2)ccc1O
Ki [1]: 5 nM | Intrinsic activity [2]: 48% | Ratio Ki (Homo sapiens [3]): 66 | Ratio Ki (Homo sapiens [4]): 7
